Published values of several laboratories.
Target: Tyrosine-protein kinase receptor UFO (AXL, Homo sapiens, UniProt P30530)

Structure (SMILES) | assay | test system | conditions | endpoint | value
CN1CC(Oc2cnc(C#N)cc2-c2ccn3nc(NC(=O)C4CC4)cc3c2)C1 | enzyme activity, inhibitor |  | 1 µM | inhibition | -5%
CNC(=O)c1cc(Oc2ccc(NC(=O)Nc3ccc(Cl)c(C(F)(F)F)c3)cc2)ccn1 | enzyme activity, inhibitor |  | 10 µM | inhibition | 68%
CC(C)(C)c1nc2c(s1)c1nc(N)ncc1c1ccc(NS(=O)(=O)c3c(F)cccc3F)c(F)c12 | enzyme activity, inhibitor, radiometric |  | 1 µM | remaining activity | 100%
CS(=O)(=O)CCNCc1ccc(-c2ccc3ncnc(Nc4ccc(OCc5cccc(F)c5)c(Cl)c4)c3c2)o1 | cell-free assay |  | 0.5 µM | remaining signal | 96.2%
COc1cc2ncnc(Nc3ccc(Oc4ccccc4)c(C)c3C)c2cc1OC | enzyme activity, inhibitor |  | 1 µM | inhibition | -3%
COc1cc(Cl)c(C(=O)N[C@@H](CN[C@H]2CC[C@@H](N)CC2)Cc2ccc(C#N)cc2)cc1-c1ccc(CN[C@H](C)c2ccc(C)cc2)o1 | enzyme activity, inhibitor |  | 1 µM | remaining activity | 56%
O=C(Nc1cccnn1)N1CCC(=Cc2cccc(Oc3ccc(C(F)(F)F)cn3)c2)CC1 | cell-free assay, competition with immobilised ligand |  | 1 µM | remaining binding | 100%
COc1ccc(C(=O)Nc2sc3c(c2C(N)=O)CCCC3)cc1OC | enzyme activity, inhibitor |  | 0.5 µM | remaining activity | 84.4%
Cc1[nH]c(/C=C2\C(=O)Nc3ccc(F)cc32)c(C)c1C(=O)N[C@H]1CCN(C(=O)N(C)C)C1 | enzyme activity, inhibitor |  | 0.1 µM | remaining activity | 89%
Cc1ccc(NC(=O)c2ccc(C)c(C(F)(F)F)c2)cc1C#Cc1nn(C2CCC(O)CC2)c2ncnc(N)c12 (centres unmarked) | cell-free assay |  | 10 µM | remaining signal | 56%
CCCS(=O)(=O)Nc1ccc(F)c(C(=O)c2c[nH]c3ncc(-c4ccc(Cl)cc4)cc23)c1F | enzyme activity, inhibitor |  | 1 µM | inhibition | < 10%
CCC(=O)N[C@@H]1CC[C@H](C(=O)N(C)c2ccc(-c3nc4ccccc4o3)cc2)C1 | cell-free assay, competition with immobilised ligand |  | 1 µM | remaining binding | 100%
CCN(CC)CCNC(=O)c1c(C)[nH]c(/C=C2\C(=O)Nc3ccc(F)cc32)c1C | enzyme activity, inhibitor |  | 0.1 µM | remaining activity | 41%
Cc1ccc(C(=O)Nc2ccc(CN3CCN(C)CC3)c(C(F)(F)F)c2)cc1C#Cc1cnc2cccnn12 | enzyme activity |  | 23.5 nM | remaining activity | 45%
CCCOc1ccc(OC)c(F)c1C(=O)c1ccc(C(=O)N[C@@H]2CNC[C@H]2NC(=O)c2ccc3[nH]ncc3c2)cc1 | enzyme activity, inhibitor |  | 10 µM | remaining activity | 23%
CNCc1ccc(-c2cc(-c3nc(-c4ccc(S(=O)(=O)C(C)C)cc4)cnc3N)on2)cc1 | enzyme activity, inhibitor |  | 2 µM | inhibition | 75%

Structure (SMILES) | assay | test system | conditions | endpoint | value
O=c1cc(-c2cccc3c2Sc2ccccc2S3)oc(N2CCOCC2)c1 | enzyme activity, inhibitor |  | 0.5 µM | remaining activity | 106%
COc1ccc2cc(OCC3(C(=O)O)CN(C(=O)c4ccc(F)cc4)C3)ccc2c1 | cell-free assay, competition with immobilised ligand |  | 1 µM | remaining binding | 100%
CCN(CC)CCNC(=O)c1c(C)[nH]c(/C=C2\C(=O)Nc3ccc(F)cc32)c1C | enzyme activity, inhibitor |  | 0.3 µM | inhibition | 75%
CNC(=O)Nc1ccc2c(c1)[C@@]1(CC2)OC(=O)N(CC(=O)N(Cc2ccc(F)cc2)[C@@H](C)C(F)(F)F)C1=O | cell-free assay, competition with immobilised ligand |  | 1 µM | remaining binding | 67%
N#CCCc1ccc2c(c1)-c1[nH]c3ccc([N+](=O)[O-])cc3c1CC(=O)N2 | cell-free assay |  | 0.5 µM | remaining signal | 95.5%
CC1=C(C#N)[C@@H](c2ccc3[nH]nc(C)c3c2)C(C#N)=C(c2ccc(Cl)cc2)N1 | cell-free assay, competition with immobilised ligand |  | 1 µM | remaining binding | 100%
CCN1CCN(Cc2ccc(NC(=O)c3ccc(C)c(Oc4ccnc5[nH]ccc45)c3)cc2C(F)(F)F)CC1 | target engagement in cells, inhibitor, chemoproteomics | A-375 | 5 µM | inhibition | -35.7%
CNCc1ccccc1-c1csc([C@H](C)Nc2nc(C)nc3cc(OC)c(OC)cc23)c1 | cell-free assay, competition with immobilised ligand |  | 1 µM | remaining binding | 100%
COc1cc2c(Nc3ccc(Br)cc3F)ncnc2cc1OCC1CCN(C)CC1 | cell-free assay |  | 0.5 µM | remaining signal | 55%
Cc1ccc(C(=O)NCc2ccsc2)cc1C#Cc1cn(C(C)C)c2ncnc(N)c12 | enzyme activity, inhibitor |  | 1 µM | activity vs control | 72%
Cc1sc(C(=O)NC2COC2)cc1-n1cc(NC(=O)Nc2c(F)cccc2Cl)cn1 | enzyme activity, inhibitor |  | 10 µM | remaining activity | 86.6%
CS(=O)(=O)N1CCCC(NC(=O)[C@H](CCC2CCCCC2)NC(=O)c2ccc(CNc3ncnc4c3nnn4-c3ccccc3)cc2)C1 (some centres unmarked) | cell-free assay, competition with immobilised ligand |  | 0.1 µM | remaining binding | 79%
COc1cc(Nc2c(C#N)cnc3cc(OCCCN4CCN(C)CC4)c(OC)cc23)c(Cl)cc1Cl | cell-free assay |  | 0.5 µM | remaining signal | 37.6%
C=CC(=O)Nc1cc(Nc2nccc(Nc3cc(Cl)c(F)cc3C(C)(C)O)n2)c(OC)cc1N1CC[C@@H](N(C)C)C1 | enzyme activity, inhibitor |  | 1 µM | inhibition | 16%
CN(C)C(=O)Cn1cc(-c2nc([C@@](C)(c3ccc(-c4cnc(N)nc4)cc3)C3CC3)no2)cn1 | cell-free assay, competition with immobilised ligand |  | 1 µM | remaining binding | 98%
CCN(CC)CCNC(=O)c1c(C)[nH]c(/C=C2\C(=O)Nc3ccc(Cl)cc32)c1C | enzyme activity, inhibitor |  | 0.5 µM | remaining activity | 25.2%
